# Screening data (PubChem)
# FN deposition inh: fibronectin deposition inhibition; AH1F fibroblasts, Alexa488-fibronectin deposition fluorescence, overnight; inhibition, % at 12.6 µM; hit rate 0.086% among 350,000;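 active = mean inhibition across replicates of 30% or more, regardless of how many single replicates reach that level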;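 note: positive control wells lacked labelled fibronectin entirely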
#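 Assay system: AH1F fibroblasts / Quantity: 10000 cells per well / Medium: DMEM plus 2% serum, read in PBS / Reagent: labelled fibronectin 24 nM / Dosing: single dose, pinned / Times: 1 h cell attachment, overnight exposure to compound and label / Signal: fluorescence, ex 485 nm, em 525 nm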
# Efflux pump mplx: blocks antifungal efflux pumps in multiplex yeast assay; inhibition, % at 10 µM; S. cerevisiae Candida pump triplex, Nile Red efflux; hit rate 0.44% among 330,000;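 active = plate passing quality check with inhibition over a set limit, or well fluorescence over plate mean plus 4 SD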;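 note: Nile Red retained in pooled yeast measured as flow cytometry median fluorescence; 0% = buffer negative control and 100% = Enniatin B positive control; higher means more Nile Red kept so more efflux inhibition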
# SR-BI DiI inh: inhibitors of mouse SR-BI mediated HDL lipid uptake; hit rate 0.96% among 320,000; Q61009; AID 488896; inhibition, % at 12.5 µM; ldlA[mSR-BI] CHO cells, DiI-HDL uptake fluorescence, 3 h;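 active = mean replicate inhibition of at least 70% and a set share of replicates each scoring 70 or more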;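 note: 0% = median of neutral control wells and 100% = median of positive control wells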
# Target sequence (Q61009 whole entry, looked up): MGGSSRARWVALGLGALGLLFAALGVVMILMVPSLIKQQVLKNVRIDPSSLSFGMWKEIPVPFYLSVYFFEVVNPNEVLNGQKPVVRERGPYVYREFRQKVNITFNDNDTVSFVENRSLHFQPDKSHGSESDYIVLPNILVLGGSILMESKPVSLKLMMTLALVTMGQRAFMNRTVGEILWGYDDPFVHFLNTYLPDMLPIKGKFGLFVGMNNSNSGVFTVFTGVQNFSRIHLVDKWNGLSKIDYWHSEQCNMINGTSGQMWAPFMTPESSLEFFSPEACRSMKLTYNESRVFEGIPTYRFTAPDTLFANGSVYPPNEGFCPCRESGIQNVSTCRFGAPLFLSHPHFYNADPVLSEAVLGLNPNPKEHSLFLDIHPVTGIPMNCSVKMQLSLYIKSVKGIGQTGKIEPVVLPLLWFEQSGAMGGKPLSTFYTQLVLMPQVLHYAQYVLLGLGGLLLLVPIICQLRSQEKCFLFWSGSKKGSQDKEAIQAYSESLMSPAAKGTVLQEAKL
# SR-BI DiI-HDL act: activators of SR-BI mediated HDL lipid uptake; CHO ldlA[mSR-BI] cells, DiI-HDL uptake fluorescence, 3 h; 100 = double the neutral-control signal; activation, % at 12.5 µM; hit rate 0.096% among 320,000; AID 504775;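 active = mean replicate activation of at least 60% and every replicate at or above 60%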;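 note: 0% = median plate neutral-control signal and 100% = twice that signal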
#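 Assay system: CHO ldlA[mSR-BI] cells, LDL receptor-null, SR-BI overexpressing; medium: Ham's F12 with 0.5% BSA, HEPES 25 mM, pH 7.4; also added: DiI-HDL 10 µg/mL; timing: 3 h uptake period with compound, 37 °C; signal: DiI fluorescence, bottom read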
# CaV13 ICDI inh: Disruptors of the CACNA1D IQ motif to Ca2+-dependent inactivation inhibitor domain association, primary screening, Förster resonance energy transfer in intact living …. hit rate 0.098% among 340,000. HEK cells, CFP/YFP FRET ICDI-IQ, plate reader, 10 min; percent FRET-ratio fall versus neutral wells. inhibition, % at 12.3 µM. AID 743397;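 active = mean replicate inhibition of at least 30% and at least 1% of replicates passing that level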;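 note: 0% = median of the neutral control wells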
# Yeast cmpd fluor: counter-screen for efflux pump inhibitors: compound fluorescence | shares compounds with Efflux pump mplx | S. cerevisiae AD/pABC3, flow cytometry | fluorescence ratio to DMSO, % at 10 µM | hit rate 4% among 1,700;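 active = fluorescence ratio to DMSO above its plate's cutoff, the plate mean ratio plus 5 SD, cut at about 210% in these data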;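 note: unstained yeast with no Nile Red so the signal is compound autofluorescence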
# Mdr1 pump inh: Candida Mdr1 efflux pump inhibition | inhibition, % at 10 µM | hit rate 1% among 1,700 | shares compounds with Efflux pump mplx | AID 588518 | S. cerevisiae AD/CaMDR1, Nile Red efflux, flow cytometry; in the data active = inhibition above about 26%;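 note: 0% = DMSO vehicle and 100% = reference inhibitor; higher means more Nile Red retained so more efflux inhibition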
# CaCdr2 efflux inh: Candida Cdr2 efflux pump inhibition; shares compounds with Efflux pump mplx; S. cerevisiae AD/CaCDR2, Nile Red retention, flow cytometry; Nile Red retention ratio vs DMSO, % at 10 µM; hit rate 4% among 1,700; AID 588520; in the data active = Nile Red retention ratio vs DMSO above about 190%;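 note: higher ratio means more blocking of Cdr2 efflux of the dye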
# Cdr1 pump inh: Candida Cdr1 efflux pump inhibition | AID 588522 | shares compounds with Efflux pump mplx | S. cerevisiae AD/CaCDR1, Nile Red efflux, flow cytometry | inhibition, % at 10 µM | hit rate 1% among 1,700;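 active = inhibition above the screen-wide mean plus twice its standard deviation, cut at about 32% in these data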
# An asterisk follows results filed as active; . = no result shown. In the library only some 1.2% were active in any assay of this set; here they are far more common.
SMILES,FN deposition inh,Efflux pump mplx,SR-BI DiI inh,SR-BI DiI-HDL act,CaV13 ICDI inh,Yeast cmpd fluor,Mdr1 pump inh,CaCdr2 efflux inh,Cdr1 pump inh
Cc1ccc(NC(=O)C[n+]2cc(-c3ccc(C)cc3)n3c2CCC3)cc1,0,0,-6,6,-14,107,0,98,0
O=C(O)c1cccc(CN2C(=O)CSC2=O)c1,.,0.9*,-13,13,-5,84,0,87,0
O=S(=O)(NC1CCCC1)c1ccc(S(=O)(=O)N2CCN(c3ccccc3)CC2)cc1,17,2.0*,-1,1,-5,101,0,87,0
CSc1nnnn1-c1ccc(C)c(Cl)c1,5,14*,15,-15,-3,100,0,108,0
O=C(NCCCN1CCOCC1)c1cccc(S(=O)(=O)N2CCOCC2)c1,7,106*,-19,19,-2,103,0,104,0
C[C@H](CO)N1C[C@H](C)[C@H](CN(C)C(=O)c2cccc(F)c2)Oc2cc(-c3ccncc3)ccc2S1(=O)=O,-1,.,.,.,.,.,.,.,.
COc1cc(NC(=O)CCNS(=O)(=O)c2ccc3c(c2)CCC(=O)N3)cc(OC)c1,1,13*,-7,7,-3,105,0,105,0
COc1ccccc1NC(=O)c1c(N=Cc2c(O)ccc3ccccc23)cnn1C,4,0.4*,.,.,-5,110,1,103,0
CC1(C)Cc2c(cnn2-c2ccc(F)cc2)C(NC(=O)c2cnccn2)C1 (configuration not stated),.,6.2*,35,-35,.,98,0,100,0
O=c1[nH]c(C2CCN(S(=O)(=O)c3ccc4c(c3)OCCO4)CC2)nc2c1nnn2Cc1ccccc1F,2,1.0*,-11,11,-8,110,0,121,0
CC1CC(C)CN(c2ncc3c(n2)CC(c2ccccc2Cl)CC3=O)C1 (configuration not stated),.,0,35,-35,-4,.,.,.,.
O=C(COc1ccc(Br)cc1)Nc1nnc(C2CC2)s1,-3,0,4,-4,-6,116,0,93,0
CCN(CC)S(=O)(=O)c1ccc(N2CCOCC2)c(NC(=O)CCC2CCCCC2)c1,.,13*,-14,14,-6,101,0,94,0
O=C(Cc1cccc(NC(=O)C2CCCN(C(=O)C3CCCC3)C2)c1)Nc1ccc(C(=O)N2CCCCC2)cc1 (configuration not stated),12,.,63,-63,-8,.,.,.,.
CCc1nc(-c2ccc(OC)c(OC)c2)cc2cc(OC)c(OC)cc12,6,0,56,-56,-5,.,.,.,.
COc1ccc(OC)c(NC(=O)NNC(=O)c2cc3occc3[nH]2)c1,-6,1.2*,10,-10,-4,100,0,101,0
CCOc1ccc(NC(=O)CN(C)C(=O)c2cc(-c3ccc(OC)cc3)nc3ccccc23)cc1OCC,-6,0,40,-40,-6,.,.,.,.
Nc1nonc1-n1nnc(C(=O)N/N=C/c2c(Cl)cccc2Cl)c1CSC1=NCCS1,3,0,26,-26,-2,80,0,89,0
N#C/C(=C/c1ccc(-c2ccc(Br)cc2)o1)C(=O)NC1CCCCC1,-4,1.7*,25,-25,-7,128,0,137,0
C[C@@H]1CC[C@]2(C(=O)O)CC[C@]3(C)C(=CCC4[C@]56CC[C@@](O)(OC5)C(C)(C)C6CC[C@]43C)C2[C@H]1C (some centres not stated),.,1.4*,-4,4,.,104,0,204*,0
Cc1cc(C)c(C(=O)CSC2=NC(N)=C(C#N)C3(CCCCC3)C2C(N)=O)cc1C (configuration not stated),-16,1.3*,24,-24,-8,100,0,107,0
CC(=O)c1ccc(OCC(=O)Nc2nnc(C3CC3)s2)cc1,3,.,.,.,-2,.,.,.,.
CCCN1C[C@H](C)[C@@H](OC)CN(C)C(=O)c2ccc(NC(=O)c3ccc(F)cc3)cc2OC[C@@H]1C,6,.,.,.,.,.,.,.,.
CCSc1cc(N2CCOCC2)nc(-c2ccccc2)n1,9,0,-1,1,-4,103,0,97,0
NC1=NC[C@H](Cc2ccccc2)N1CCCCC1CCCCC1,3,1.1*,5,-5,14,116,0,121,0
SMILES,FN deposition inh,Efflux pump mplx,SR-BI DiI inh,SR-BI DiI-HDL act,CaV13 ICDI inh,Yeast cmpd fluor,Mdr1 pump inh,CaCdr2 efflux inh,Cdr1 pump inh
CCOC(=O)N1CCC(NC(=O)CN2C(=O)CCSc3ccccc32)CC1,6,0,4,-4,19,100,0,90,0
CC(C)COC(=O)c1ccccc1N1C(=O)C2C3CCC(C3)C2C1=O (configuration not stated),5,13*,-2,2,-3,104,0,94,0
CC(C)(C)NC(=O)C(=O)NNC(=O)COc1ccccc1,3,28*,-45,45,-3,100,0,106,0
O=C(Cn1c(NCCO)nc2ccccc21)NCCc1ccccc1,.,0,-12,12,.,.,.,.,.
O=[N+]([O-])c1cc(C(F)(F)F)ccc1NCCc1ccccn1,8,0.9*,-4,4,3,103,0,121,0
CC(C)NC(=O)Nc1ccc2c(c1)C(=O)N([C@@H](C)CO)C[C@@H](C)[C@@H](CN(C)C(=O)CCC(F)(F)F)OCCCC[C@@H](C)O2,1,.,.,.,.,.,.,.,.
Cc1ccc(S(=O)(=O)Nc2cc(C)c(O)c(Sc3n[nH]c(C)n3)c2)cc1,18,0,.,.,-7,99,-1,109,0
S=C1Nc2ccccc2CS1,2,.,.,.,-7,.,.,.,.
COc1cccc(-c2sc3ccc(OC)cc3c2-c2ccc(O)cc2)c1,-1,0,42,-42,-4,.,.,.,.
COc1ccccc1CN1C[C@H](C)[C@H](OC)CN(C)C(=O)c2cc(NC(C)=O)ccc2OC[C@H]1C,-31,.,.,.,.,.,.,.,.
NC1=NC[C@H](Cc2ccc(O)cc2)N1CCc1cccc2ccccc12,3,0,7,-7,0,.,.,.,.
Cc1onc(-c2ccccc2)c1C(=O)NC(C)c1ccccc1 (configuration not stated),-2,0,-17,17,-2,.,.,.,.
Cc1ccc2c(nc3s/c(=C\c4ccc(-c5ccccc5C(=O)O)o4)c(=O)n32)c1C,-1,0.7*,-12,12,-35,102,0,121,0
COc1ccc(-n2c(SCC(=O)N3CCCC(C)C3)nnc2-c2cccnc2)cc1 (configuration not stated),.,0,-4,4,.,.,.,.,.
